Screening data deposited in PubChem by Sanford-Burnham Center for Chemical Genomics.
Scp1 inh: inhibitors of human Scp-1 phosphatase; Q9GZU7; Recombinant Scp1, phosphopeptide, malachite green phosphate absorbance; inhibition, % at 20 µM; actives 0.88% (n = 340,000); AID 493091;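 active = inhibition above about 50% at 20 µM, limit read from the data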;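 note: plate controls were DMSO wells with enzyme for no effect and wells lacking enzyme for full effect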
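Test system – truncated SCP-1 phosphatase (76-261aa) · Reagent – Phosphorylated 17-residue peptide substrate · Incubation – 45 min room-temperature reaction, 5 min colour, 30 min stabiliser · Detection – colorimetric phosphate reagent with accelerator and stabiliser, absorbance at 630 nm · Measure – % inhibition at 20 µM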
LMPTP inh: LMPTP (human) inhibition | inhibition, % at 20 µM | P24666 | recombinant LMPTP-A, OMFP fluorogenic substrate, fluorescence intensity | actives 0.22% (n = 360,000) | AID 651560;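 active = compounds that cut the enzyme signal by at least half of the control window in the single-dose screen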;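 note: plate controls were DMSO wells with enzyme plus substrate for no effect and substrate without enzyme for full effect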
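Test system: LMPTP-A phosphatase enzyme. Amount: LMPTP-A at 0.625 nM final in the reaction. Reagent: OMFP substrate, 400 µM final. Times: 50 min at room temperature. Signal: endpoint fluorescence intensity from OMFP dephosphorylation. Read-out basis: % inhibition. Benchmarks: no-enzyme and uninhibited controls.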
STEP inh: blocks human striatal-enriched tyrosine phosphatase; P54829; recombinant STEP, OMFP fluorogenic substrate, fluorescence; inhibition, % at 20 µM; actives 0.25% (n = 360,000); AID 588621;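 active = inhibition at 20 µM, scaled per plate between control wells, above about 37%, limit read from the data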;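 note: 0% = DMSO with enzyme and substrate and 100% = substrate only without enzyme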
Target sequence (P54829 whole entry, looked up): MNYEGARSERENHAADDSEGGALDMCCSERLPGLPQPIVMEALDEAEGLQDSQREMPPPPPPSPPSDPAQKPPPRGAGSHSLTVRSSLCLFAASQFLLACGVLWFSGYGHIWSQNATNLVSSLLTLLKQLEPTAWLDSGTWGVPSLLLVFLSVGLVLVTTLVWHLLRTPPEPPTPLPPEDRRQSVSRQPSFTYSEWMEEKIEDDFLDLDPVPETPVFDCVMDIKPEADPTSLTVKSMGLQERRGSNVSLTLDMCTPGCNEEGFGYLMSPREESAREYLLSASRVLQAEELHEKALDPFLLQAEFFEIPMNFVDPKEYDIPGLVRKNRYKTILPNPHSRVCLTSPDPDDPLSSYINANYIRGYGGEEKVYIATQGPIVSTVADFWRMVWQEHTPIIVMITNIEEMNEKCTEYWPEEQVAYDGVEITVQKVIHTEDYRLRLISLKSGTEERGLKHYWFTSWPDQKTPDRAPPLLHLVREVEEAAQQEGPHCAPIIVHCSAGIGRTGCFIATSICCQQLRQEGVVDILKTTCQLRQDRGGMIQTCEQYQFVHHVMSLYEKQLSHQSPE
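Test system: STEP tyrosine phosphatase / Reagent: OMFP at 25 µM / Doses: 20 µM, 1% DMSO / Read-out: percent inhibition scaled to no-enzyme and uninhibited-enzyme controls, plate-pattern corrected / Detection: FITC-channel fluorescence of OMFP product / Medium: Bis-Tris buffer pH 6.0, 2.5 mM DTT, 0.005% Tween 20 / Schedule: 20 min at room temperature, dark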
DNMT1 block: blocks human DNA methyltransferase DNMT1. DNMT1 molecular beacon, Hinp1I cleavage, fluorescence. P26358. actives 0.83% (n = 360,000). inhibition (reported as % activation of signal), % at 10 µM; in the data active = inhibition above about 50%
Rpn11 block: inhibitors of human proteasome Rpn11; O00487; human 26S proteasome, Ub4-pepOG fluorescence polarization; 20S core pre-blocked with epoxomicin; inhibition, % at 20 µM; actives 0.59% (n = 360,000); AID 588493;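 active = inhibition at 20 µM, scaled to each plate's controls, above about 33%, limit read from the data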
Beacon interf DR: shows spectral interference in the DNMT1 beacon assay; shares compounds with DNMT1 block; molecular beacon fluorescence, spectral interference counter-screen; IC50, µM; 200 tested, under 10 active; call rule not given here
DNMT1 confirm: confirmation of human DNMT1 inhibitors; actives 8% (n = 2,300); inhibition, % at 10 µM; shares compounds with DNMT1 block; AID 602385; DNMT1 molecular beacon HinP1I cleavage, fluorescence;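 active = average inhibition of at least 30% in the single-concentration confirmation test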
Beacon interf: shows spectral interference in the DNMT1 beacon assay; shares compounds with DNMT1 block; actives 1% (n = 2,300); DNMT1 molecular beacon spectral interference counterscreen, fluorescence 485/520; AID 602387; activation (fluorescence interference), % at 10 µM;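 active = activation of at least 30% at 10 µM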;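 note: DNMT1 catalytic domain with a HinP1I cleavage step and a FAM/dabcyl DNA beacon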
Rpn11 inh conf: Rpn11 inhibition confirmation, single concentration. shares compounds with Rpn11 block. actives 29% (n = 1,900). AID 602318. purified human 26S proteasome, Ub4-pepOG fluorescence polarization; proteasome pretreated with epoxomicin. inhibition, % at 20 µM
MMP-2 counter: counter-screen for RPN11 inhibitors: inhibition of human MMP-2; inhibition, % at 20 µM; recombinant MMP-2, FRET peptide cleavage fluorescence; shares compounds with Rpn11 block; actives 4% (n = 1,900);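 note: human MMP-2 activated beforehand with APMA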
Thrombin inh: thrombin (bovine) inhibition counter-screen | shares compounds with Rpn11 block | bovine thrombin cleavage of Ub4-pepOG, fluorescence polarization | inhibition, % at 20 µM | actives 13% (n = 1,900) | AID 602333;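 active = mean inhibition at least 40% at 20 µM, or signal 3 deviations below plate average, so some actives read negative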;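 note: plate controls were thrombin with DMSO for no effect and buffer wells lacking thrombin for full effect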
Starred values were filed as active, the others as inactive; · = no result shown. Shown are actives, neighbours in structure and some others; about 2% of the full set was active somewhere. Cut-off read from the data, not from the text of the source, unless noted: active = inhibition above about 40%; inactive = the rest.

SMILES | Scp1 inh | LMPTP inh | STEP inh | DNMT1 block | Rpn11 block | DNMT1 confirm | Beacon interf | Rpn11 inh conf | MMP-2 counter | Thrombin inh | others
COc1cc(/C=C2/C(=O)N(c3cccc(Br)c3)N=C2C)cc(OC)c1O | -7.1 | 4.4 | 0.6 | -10.8 | 78.2* | · | · | 80.2* | 7.6 | 59.9*
CN1CCN(C(=O)c2ccc(S(=O)(=O)N(C)c3ccccc3)cc2)CC1 | · | -0.2 | 1.4 | 2.5 | 0.1 | · | · | · | · | ·
Cc1cn([C@H]2C[C@H](O)[C@@H](CNCc3cc(Br)ccc3OCc3ccccc3)O2)c(=O)[nH]c1=O | · | -1.5 | 0.3 | -0.8 | -10.5 | · | · | · | · | ·
Cc1cccc(C)c1NC(=O)C1(C)CSCC(=O)N1C1CCN(Cc2ccccc2)CC1 (stereo unspecified) | · | -0.2 | · | · | · | · | · | · | · | ·
CC(=O)C1=C(O)C(=O)N(c2ccc(Br)cc2)C1c1cccc([N+](=O)[O-])c1 (stereo unspecified) | -6.2 | -1.7 | 1.6 | -4.2 | -4.2 | · | · | · | · | ·
Cc1cccc(C)c1NC(=O)C1(C)CN(S(C)(=O)=O)CC(=O)N1CC(F)(F)F (stereo unspecified) | · | -0.4 | · | · | · | · | · | · | · | ·
CCOC(=O)CCC(=O)N1CCOCCN(C(=O)CCC(=O)OCC)CCOCC1 | -2.2 | -1.9 | -1.4 | -2.8 | 47.0* | · | · | -3.3 | 10.6 | 30.3
Cc1cc(C)c2nc(N3C(=O)C(O)=C(C(=O)c4ccco4)C3c3ccco3)sc2c1 (stereo unspecified) | 51.6* | 22.6 | 24.2 | 57.8* | 39.3* | 14.8 | -0.7 | 33.7 | 9.9 | 36.9
O=C(Nc1nc(-c2ccco2)c(-c2ccco2)s1)c1c(F)cccc1Cl | -8.6 | 5.3 | 1.2 | 69.7* | 52.8* | 6.2 | 21.9 | -6.3 | 2.2 | -21.3
O=c1nc(Nc2ccc(Br)cc2)sc2ccc([N+](=O)[O-])cc12 | 40.1 | 44.6 | 5.3 | 53.8* | 44.4* | 1.1 | -3.1 | -5.2 | -1.4 | -8.8
COc1ccc(CCNC(=O)CC(=O)N/N=C/c2ccc(C(=O)O)cc2)cc1OC | -7.3 | -1.1 | -2.3 | 2.0 | 3.6 | · | · | · | · | ·
O=C1CC(=O)N(Cc2ccco2)C(=O)N1 | 65.9* | 51.3* | 95.0* | 108.8* | 161.9* | 105.2* | -4.9 | 125.4* | 38.2 | 63.5* | Beacon interf DR=>99
O=C(O)CN1C(=O)C(=O)N(Cc2ccc(Cl)cc2Cl)C1=O | -5.9 | -1.3 | -2.8 | -0.5 | -5.6 | · | · | · | · | ·
CCn1c(=O)c(C(=O)CN(C)CC(=O)Nc2ccccc2Br)c(N)n(Cc2ccccc2)c1=O | -5.7 | 2.3 | 2.0 | -6.3 | 7.0 | · | · | · | · | ·
O=C(NCC1CCCO1)C(c1ccc(F)cc1)N(CC1CCCO1)C(=O)c1ccc(-c2ccccc2)[nH]1 (stereo unspecified) | -5.4 | -1.0 | -1.1 | 0.3 | 5.1 | · | · | · | · | ·
CCCCCCCCCCOC(=O)Cn1c(COc2cccc(C)c2)[n+](C)c2ccccc21 | 8.0 | 0.9 | 5.5 | 20.1 | 40.4* | · | · | 8.7 | -3.0 | -32.6
CCc1ccc(O)c(N=Cc2cccc(C)c2O)c1 | -2.7 | -0.3 | -1.6 | -6.7 | 43.7* | · | · | 43.5* | -21.5 | 17.8
CC(NC(=O)CN(C)Cc1cccs1)c1ccccc1 (stereo unspecified) | -5.6 | 0.8 | 0.7 | -2.8 | -1.8 | · | · | · | · | ·
CC1=NN(c2ccccc2)C(=O)C1/C=C1\NC(=S)NC1=O (stereo unspecified) | 1.9 | 4.0 | 4.9 | 90.5* | 45.2* | 37.6* | -2.0 | 84.2* | 19.2 | 24.4 | Beacon interf DR=>99
COc1cc(NS(=O)(=O)c2ccc(NC(=S)NC(=O)/C=C/c3ccco3)cc2)ncn1 | 49.0 | 4.7 | 4.9 | 98.0* | 41.5* | 82.3* | -3.5 | 77.5* | 24.1 | 46.8* | Beacon interf DR=>99
